Assay results from BindingDB's records for doi:10.1021/jm990942i (University of Montpellier, 2000).
pKi: −log10 of the molar value.

Biological target: Gastrin-releasing peptide receptor (Rattus norvegicus, UniProt P52500)
Assay: In vitro binding affinity against bombesin / GRP receptors on rat pancreatic acini.
Procedure, shortened: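 Male Wistar rat dispersed pancreatic acini (about 1 mg/mL protein) incubated 60 min at 37 °C with 20 pM (3-[125I]iodotyrosyl15)GRP and varying analogue; pellet centrifuged at 10000g, washed twice, counted. Nonspecific binding with 10 μM unlabeled BN. Specific binding as %, mean ± SD of three experiments in duplicate.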

Chain of Gastrin-releasing peptide receptor (P52500 whole entry N28S): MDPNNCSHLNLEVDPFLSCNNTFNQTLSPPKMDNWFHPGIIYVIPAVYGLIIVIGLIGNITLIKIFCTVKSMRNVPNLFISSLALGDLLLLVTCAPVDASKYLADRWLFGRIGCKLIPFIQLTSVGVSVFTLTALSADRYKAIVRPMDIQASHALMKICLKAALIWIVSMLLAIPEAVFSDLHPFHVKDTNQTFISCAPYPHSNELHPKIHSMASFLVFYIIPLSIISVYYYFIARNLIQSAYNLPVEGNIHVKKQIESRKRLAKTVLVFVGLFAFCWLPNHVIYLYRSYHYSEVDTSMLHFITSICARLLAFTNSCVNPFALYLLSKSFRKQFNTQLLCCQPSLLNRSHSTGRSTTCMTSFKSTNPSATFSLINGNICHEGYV

## CC(C)CC(NC(=O)C(CC(C)C)NC(=O)C(Cc1cnc[nH]1)NC(=O)Cn1c(=O)n(CCNC(=O)C(Cc2c[nH]c3ccccc23)NC(=O)C(CCC(N)=O)NC(=O)[C@H](N)Cc2ccccc2)c(=O)c2ccccc21)C(N)=O (some centres not stated) [Bombesin analogues]
  pKi: < 6.00

## CC(C)CC(NC(=O)C(CC(C)C)NC(=O)C(Cc1cnc[nH]1)NC(=O)[C@H](Cc1ccccc1)N1CC[C@H](NC(=O)C(C)NC(=O)C(Cc2c[nH]c3ccccc23)NC(=O)C(CCC(N)=O)NC(=O)[C@H](N)Cc2ccccc2)C1=O)C(N)=O (some centres not stated) [Bombesin analogues]
  pKi: < 6.00
